The results in this text go back to ChEMBL document CHEMBL1759990, “Synthesis and SAR of novel quinazolines as potent and brain-penetrant c-jun N-terminal kinase (JNK) inhibitors” (Bioorg Med Chem Lett, 2011).

Data set [1] addresses Mitogen-activated protein kinase 10 (Homo sapiens, UniProt P53779). Nature of the data set: Inhibition of JNK3 by HRTF. An outline of the steps: (§1)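 HTRF kinase assay with final concentrations of 0.1 nM JNK1 or 0.3 nM JNK3, 0.4 nM biotinylated-ATF2 substrate and 1 mM ATP. Phospho-Thr71-ATF-2 was detected with a Europium-cryptate anti-phospho-Thr71-ATF-2 antibody, with streptavidin-allophycocyanin-XL as acceptor. A 10-point dose-response was run in duplicate and fit to a four-parameter logistic. JNK3 values are means of four or more experiments; JNK1 values are means of two or more.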

The target of data set [2] is Mitogen-activated protein kinase 8 (Homo sapiens, UniProt P45983). Nature of the data set: Inhibition of JNK1 by HRTF. Put shortly: as §1
Sequence of Mitogen-activated protein kinase 8 (P45983 whole entry): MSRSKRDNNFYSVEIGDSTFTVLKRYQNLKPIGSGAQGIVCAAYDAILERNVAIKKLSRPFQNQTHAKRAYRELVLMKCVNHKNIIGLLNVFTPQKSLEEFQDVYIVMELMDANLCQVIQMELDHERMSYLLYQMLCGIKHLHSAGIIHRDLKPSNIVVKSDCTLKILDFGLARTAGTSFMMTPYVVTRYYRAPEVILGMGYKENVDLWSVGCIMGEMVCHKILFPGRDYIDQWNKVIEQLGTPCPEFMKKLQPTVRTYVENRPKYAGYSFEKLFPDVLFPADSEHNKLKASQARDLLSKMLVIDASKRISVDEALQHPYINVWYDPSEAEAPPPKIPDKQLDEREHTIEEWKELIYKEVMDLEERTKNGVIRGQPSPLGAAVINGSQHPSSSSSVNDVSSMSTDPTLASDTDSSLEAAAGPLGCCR
Data set [3] can be described thus: Drug level in mouse plasma at 10 mg/kg, ip after 2 hrs. Type of data set: ADME, organism-based. Set-up: dose 10 mg/kg, route intraperitoneal. The following applies: read-out: Drug uptake. Put shortly: (§2)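 Mouse dosed at 10 mg/kg ip. Brain and plasma concentrations (µM) were measured at 2 h.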
The nature of data set [4]: Drug level in mouse brain at 10 mg/kg, ip after 2 hrs. Type of data set: ADME, organism-based. Also noted: dose 10 mg/kg, route intraperitoneal. The following applies: read-out: Drug uptake. An outline of the steps:
as §2

Data set [5] concerns Rattus norvegicus. Nature of the data set: Half life in rat at 1 mg/kg, iv. Also noted: dose 1 mg/kg, route intravenous. Type of data set: ADME, organism-based. Conditions: in vivo.
Data set [6] can be described thus: Volume of distribution in rat at 1 mg/kg, iv. It is filed as ADME, organism-based. Also noted: dose 1 mg/kg, route intravenous. The following applies: in vivo.
A short description of data set [7]: AUC in rat at 2 mg/kg, po. It is filed as ADME, organism-based. Set-up: dose 2 mg/kg, route oral. Conditions: plasma.
Data set [8] in a line: Cmax in rat at 2 mg/kg, po. It is filed as ADME, organism-based. Also noted: dose 2 mg/kg, route oral. Conditions: in vivo.
Data set [9] concerns Rattus norvegicus. Nature of the data set: Oral bioavailability in rat at 2 mg/kg. The following applies: in vivo. Type of data set: ADME, organism-based.

Bounds are passed on as bounds.

Sequence of Mitogen-activated protein kinase 10 (P53779 whole entry): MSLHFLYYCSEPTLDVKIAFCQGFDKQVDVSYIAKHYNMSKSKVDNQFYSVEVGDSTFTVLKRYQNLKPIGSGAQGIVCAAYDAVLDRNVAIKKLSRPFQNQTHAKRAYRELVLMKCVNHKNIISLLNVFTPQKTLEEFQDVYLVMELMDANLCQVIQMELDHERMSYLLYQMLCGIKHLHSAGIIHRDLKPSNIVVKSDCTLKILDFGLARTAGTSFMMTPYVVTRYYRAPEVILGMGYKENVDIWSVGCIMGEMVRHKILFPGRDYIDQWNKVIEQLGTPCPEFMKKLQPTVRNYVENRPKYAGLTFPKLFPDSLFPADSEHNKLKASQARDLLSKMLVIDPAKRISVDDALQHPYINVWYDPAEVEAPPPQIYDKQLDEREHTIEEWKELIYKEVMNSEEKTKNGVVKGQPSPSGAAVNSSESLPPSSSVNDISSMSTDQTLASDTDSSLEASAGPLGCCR

Take `Cn1cc(-c2ccc3cnc(Nc4ccc(-n5cnc(N6CCOCC6)n5)cc4)nc3c2)cn1`: the IC50 (commonly the concentration needed to halve the response being measured) amounted to 90 nM in data set [1] and 50 nM in data set [2]. In addition, the concentration at 2 h came to 17.8 µM in data set [3] and 7.17 µM in data set [4]. Besides, the t1/2 in the data set on Rattus norvegicus [5] was 3 h. For the same compound, the Vd (in general, a proportionality between amount in the body and measured concentration, not a real space) in data set [6] stood at 0.8 L/kg. The AUC (usually concentration integrated over time) in [7] came out at 6.3 µM·h. Moreover, the highest concentration (Cmax) (usually the highest concentration seen after dosing) in data set [8] worked out at 0.7 µM. For the same compound, the F with Rattus norvegicus [9] came to 28%.

In turn, `c1cncc(-c2ccc3cnc(Nc4ccc(-n5cnc(N6CCOCC6)n5)cc4)nc3c2)c1` had an IC50 in [1] of 210 nM. The concentration at 2 h was 26.7 µM in [3] and 8.1 µM in data set [4].

In [1], `c1cc(-n2cnc(N3CCOCC3)n2)ccc1Nc1ncc2ccc(-c3cnoc3)cc2n1` had an IC50 of 700 nM.

For the compound `Cc1ccc(-c2cccc3cnc(NC4CCC(O)CC4)nc23)cn1` (stereo not given), in data set [1], the IC50 came to 50 nM.

`Cn1cc(-c2ccc3cnc(Nc4ccc(-n5cnc(N6CCOCC6)n5)cc4)nc3c2C(F)(F)F)cn1` gave an IC50 in data set [1] of 190 nM. The concentration at 2 h in [3] is 8.3 µM; in [4], 5.6 µM.

The compound `Cn1cc(-c2ccc3cnc(Nc4ccc(-n5cnc(N6CCOCC6)n5)cc4)nc3c2-c2cnn(C)c2)cn1` returned a 50% inhibitory concentration (IC50) in [1] of 9 nM. For the same compound, the figures for the concentration at 2 h in data set [3] and in [4] were 6.3 µM and 0.22 µM, respectively.

`c1cc(-n2cnc(N3CCOCC3)n2)ccc1Nc1ncc2ccc(N3CCOCC3)cc2n1` registered an IC50 in [1] of 4400 nM.

For the compound `Cc1ncn(-c2ccc(Nc3ncc4cccc(-c5nccs5)c4n3)cc2)n1`, the figures for the IC50 in [1] and in data set [2] were 20 nM and 10 nM, respectively. In addition, the concentration at 2 h is 5 µM in data set [3] and 4.5 µM in data set [4].

Take `COc1ccc(-c2cccc3cnc(Nc4ccc(-n5cnc(C)n5)cc4)nc23)cc1F`: in [1], half-maximal inhibition (IC50) was put at 80 nM. Further, the values for the concentration at 2 h in data set [3] and in data set [4] were 10.3 µM and 7.6 µM, respectively.

Compound `CC(C)n1cc(-c2ccc3cnc(Nc4ccc(-n5cnc(N6CCOCC6)n5)cc4)nc3c2Cl)cn1` gave an IC50 in data set [1] of 63 nM. Further, the concentration at 2 h in data set [3] came out at 4.3 µM; in data set [4], 7.2 µM.

`Cn1cc(-c2cccc3cnc(Nc4ccc(-n5cnc(N6CCOCC6)n5)cc4)nc23)cn1`: the IC50 in [1] worked out at 20 nM; in data set [2] it was 10 nM. Further, the concentration at 2 h in data set [3] turned out to be 2.2 µM; in data set [4] it was 0.23 µM.

In turn, `Cc1ccc(-c2cccc3cnc(Nc4ccc(-n5cnc(C)n5)cc4)nc23)cn1` gave an IC50 in [1] of 30 nM. Moreover, the figures for the concentration at 2 h in data set [3] and in data set [4] were 2.31 µM and 0.23 µM, respectively.

In the case of `Cc1ccc(-c2cccc3cnc(Nc4ccc(C(=O)N5CCOCC5)cc4)nc23)cn1`, the IC50 in data set [1] was found to be 90 nM. That is a double-digit nanomolar value.

With `c1ccc(-c2cccc3cnc(Nc4ccc(-n5cnc(N6CCOCC6)n5)cc4)nc23)cc1`, the IC50 in data set [1] was 60 nM; in data set [2], 50 nM. The figures for the concentration at 2 h in data set [3] and in data set [4] were 5.2 µM and 12.7 µM, respectively.

In turn, `COc1c(-c2cnn(C)c2)ccc2cnc(Nc3ccc(-n4cnc(N5CCOCC5)n4)cc3)nc12` had an IC50 in [1] of 4 nM. The results for the concentration at 2 h in data set [3] and in data set [4] were 9.4 µM and 4.9 µM, respectively. In the data set with Rattus norvegicus [9], this compound showed an F of 8%.

`Cn1cc(-c2ccc3cnc(Nc4ccc(-n5cnc(N6CCOCC6)n5)cc4)nc3c2Cl)cn1` gave an IC50 in data set [1] of 40 nM. Besides, the values for the concentration at 2 h in data set [3] and in [4] were 10.4 µM and 8.3 µM, respectively. Moreover, the t1/2 with Rattus norvegicus [5] was 3 h. For the same compound, the distribution volume (Vd) in data set [6] worked out at 1.4 L/kg. This compound also had an AUC in [7] of 2.3 µM·h. Besides, in data set [8], the peak level (Cmax) was 0.3 µM. For the same compound, in the data set on Rattus norvegicus [9], the F is 19%.

Regarding `Cn1cc(-c2ccc3cnc(Nc4ccc(-n5cnc(N6CCOCC6)n5)cc4)nc3c2-c2ccccc2)cn1`, the IC50 in [1] stood at 10 nM. Also, the concentration at 2 h is 6.4 µM in [3] and 1.1 µM in data set [4].

On to `COc1ccc(-c2cccc3cnc(Nc4ccc(-n5cnc(-c6ccccn6)n5)cc4)nc23)cc1F`, for which the IC50 in data set [1] amounted to 90 nM. That is a double-digit nanomolar value.

For the compound `c1cc(-n2cnc(N3CCOCC3)n2)ccc1Nc1ncc2ccc(-c3cn[nH]c3)cc2n1`, the IC50 amounted to 50 nM in data set [1] and 40 nM in [2]. Besides, the concentration at 2 h in data set [3] is 42.9 µM; in data set [4], 1.31 µM.

Take `c1ccc(-c2ccc3cnc(Nc4ccc(-n5cnc(N6CCOCC6)n5)cc4)nc3c2)cc1`: in data set [1], the IC50 was over 20000 nM.

As to `Cn1cc(-c2ccc3cnc(Nc4ccc(-n5cnc(N6CCOCC6)n5)cc4)nc3c2C2CC2)cn1`, half-maximal inhibition in data set [1] (IC50) was put at 20 nM. The concentration at 2 h in data set [3] came to 10.6 µM; in [4], 5 µM.

For the compound `COc1ccc(-c2cccc3cnc(Nc4ccc(-n5cnc(N6CCOCC6)n5)cc4)nc23)cc1F`, the IC50 in data set [1] worked out at 70 nM; in data set [2], 90 nM. Also, the concentration at 2 h in data set [3] was determined as 6.1 µM; in data set [4] it was 1.5 µM.

In turn, `Cc1ccc(-c2ccc3cnc(Nc4ccc(-n5cnc(N6CCOCC6)n5)cc4)nc3c2)cn1` registered an IC50 in data set [1] of 730 nM.

Consider `Cn1cc(-c2ccc3cnc(Nc4ccc(-n5cnc(-c6ccccn6)n5)cc4)nc3c2)cn1`, for which the IC50 in data set [1] was determined as 60 nM; in [2], 100 nM. Moreover, the concentration at 2 h is 13.1 µM in [3] and 1.37 µM in data set [4].

As for `Cc1ccc(-c2cccc3cnc(N[C@H]4CC[C@@H](C(=O)N5CCCC5)CC4)nc23)cn1`, in [1], the IC50 is 30 nM.

For `Cc1ccc(-c2cccc3cnc(Nc4ccc5c(c4)OCO5)nc23)cn1`, the IC50 in data set [1] stood at 60 nM. Moreover, the concentration at 2 h in data set [3] was 0.78 µM; in data set [4], 1.06 µM.

In data set [1], `Cc1ccc(-c2ncn(-c3ccc(Nc4ncc5ccc(-c6cn[nH]c6)cc5n4)cc3)n2)cn1` registered an IC50 of 50 nM.

On to `c1cc(-c2nccs2)c2nc(Nc3ccc(-n4cnc(N5CCOCC5)n4)cc3)ncc2c1`, for which the IC50 in data set [1] is 7 nM; in [2] it was 30 nM.

For the compound `Cc1ccc(-c2cccc3cnc(Nc4ccc(-n5cnc(N6CCOCC6)n5)cc4)nc23)cn1`, the IC50 in [1] was determined as 30 nM. Moreover, the results for the concentration at 2 h in data set [3] and in data set [4] were 2.7 µM and 0.15 µM, respectively.

In turn, `Cc1c(-c2cnn(C)c2)ccc2cnc(Nc3ccc(-n4cnc(N5CCOCC5)n4)cc3)nc12` returned an IC50 in data set [1] of 10 nM. In addition, the concentration at 2 h in data set [3] was 7.4 µM; in data set [4] it was 7.6 µM.

Compound `Cc1ccc(-c2cccc3cnc(Nc4ccc(F)cc4)nc23)cn1` showed a half-inhibitory concentration (IC50) in data set [1] of 170 nM.
